One data set concerns MRC5. Nature of the data set: Antiproliferative activity at human MRC5 cells after 72 hrs by MTT assay. It is filed as functional, cell-based. The following applies: MRC5, 72 h.
Data set [1] deals with Mus musculus. The data set can be described thus: Toxicity in BALB/c nu/nu mouse xenografted with human DMS53 cells assessed as hepatocellular necrosis at 0.75 mg/kg, iv administered for 5 days a week measured after 21 days by hematoxylin and eosin staining method. It is filed as organism-based, DMS-53. Further details: dose 0.75 mg/kg, route intravenous. The following applies: in vivo, 504 h. An outline of the steps:
(§1)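 Nude mice with DMS-53 xenografts dosed by tail-vein iv injection in 30% propylene glycol/saline, starting at 100 mm3 tumour volume, 5 days/week for 21 days. Spleen, kidney, liver, heart, lungs and brain were stained with H&E, Perls' (Fe loading) and Gomori Trichrome (fibrosis) by standard methods, and an independent veterinary pathologist examined them.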

The subject of data set [2] is Mus musculus. Nature of the data set: Toxicity in BALB/c nu/nu mouse xenografted with human DMS53 cells assessed as hepatocellular fibrosis at 0.75 mg/kg, iv administered for 5 days a week measured after 21 days by hematoxylin and eosin staining method. In kind it is organism-based, DMS-53. Further details: dose 0.75 mg/kg, route intravenous. The following applies: in vivo, 504 h. Summed up:
as §1

The subject of data set [3] is Mus musculus. Nature of the data set: Toxicity in BALB/c nu/nu mouse xenografted with human DMS53 cells assessed as hepatocellular necrosis at 3 mg/kg, iv administered for 5 days a week measured after 21 days by hematoxylin and eosin staining method. Further details: dose 3 mg/kg, route intravenous. The following applies: in vivo, 504 h. It is filed as organism-based, DMS-53. Summed up: as §1

The subject of data set [4] is SK-N-MC. The data set can be described thus: Inhibition to 59Fe uptake from 59Fe-transferrin in human SK-N-MC cells at 25 uM after 3 hrs. In kind it is functional. Further details: scale not given: the % may be the effect or the level left. Summed up: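 SK-N-MC cells labeled with 59Fe-transferrin (0.75 μM) for 3 h/37 °C with or without chelators (25 μM). Cells washed four times on ice with ice-cold PBS. Internalized 59Fe separated with Pronase (1 mg/mL) and expressed as % of control. Mean ± SD of three experiments.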

Data set [5] has as its system Mus musculus. The data set can be described thus: Toxicity in BALB/c nu/nu mouse xenografted with human DMS53 cells assessed as change in lungs histology at 0.75 mg/kg, iv administered for 5 days a week measured after 21 days by hematoxylin and eosin staining method. The following applies: in vivo, 504 h. Further details: dose 0.75 mg/kg, route intravenous. In kind it is organism-based, DMS-53. Summed up: (§2)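 DMS-53 xenograft nude mice, dosed from 100 mm3 tumor volume. Reference chelator given iv via tail vein as the base form, 5 days/week for 21 days, vehicle 30% propylene glycol/saline. Organs taken at sacrifice on day 21, stained with H&E, Perls' and Gomori Trichrome, and examined by an independent veterinary pathologist.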

The test system of data set [6] is Mus musculus. The data set can be described thus: Toxicity in BALB/c nu/nu mouse xenografted with human DMS53 cells assessed as change in brain histology at 0.75 mg/kg, iv administered for 5 days a week measured after 21 days by hematoxylin and eosin staining method. It is filed as organism-based, DMS-53. The arrangement: dose 0.75 mg/kg, route intravenous. The following applies: in vivo, 504 h. An outline of the steps:
as §2

The subject of data set [7] is DMS-53. The data set can be described thus: Antitumor activity against human DMS53 cells xenografted BALB/c nu/nu mouse assessed as reduction of tumor volume at 0.75 mg/kg, iv administered for 5 days a week measured after 21 days (RVb = 922 94 mm'3). In kind it is functional, organism-based. The arrangement: dose 0.75 mg/kg. An outline of the steps:
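Nude mice bearing DMS-53 xenografts began dosing once tumors reached 100 mm3. Agents given iv by tail vein 5 days/week in vehicle of 30% propylene glycol/saline, with vehicle controls. Net tumor volume followed for 21 days. Mice sacrificed on day 21 and tumors excised and wet-weighed.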

Data set [8] concerns Mus musculus. The data set can be described thus: Toxicity in BALB/c nu/nu mouse xenografted with human DMS53 cells assessed as change in platelet count at 0.75 mg/kg, iv administered for 5 days a week measured after 21 days. It is filed as organism-based, DMS-53. The arrangement: dose 0.75 mg/kg, route intravenous. The following applies: in vivo, 504 h. Summed up:
(§3)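 Nude mice carrying DMS-53 xenografts (treatment from 100 mm3) received iv tail-vein doses in 30% propylene glycol/saline, 5 days/week for 21 days. Hematological indices (RBC, hemoglobin, hematocrit, reticulocytes, WBC, platelets) were then compared with vehicle controls.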

Data set [9] concerns Mus musculus. The data set can be described thus: Toxicity in BALB/c nu/nu mouse xenografted with human DMS53 cells assessed as change in hemoglobin level at 0.75 mg/kg, iv administered for 5 days a week measured after 21 days. Further details: dose 0.75 mg/kg, route intravenous. In kind it is organism-based, DMS-53. The following applies: in vivo, 504 h. Summed up: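 DMS-53 xenografts in nude mice; dosing started at 100 mm3 tumor volume. Agents given iv via tail vein, 5 days/week for 21 days, vehicle 30% propylene glycol/saline, vehicle-treated controls. Mice sacrificed day 21. Body and organ weights and hematological indices recorded. Spleen, kidney, liver, heart, lungs and brain were stained with H&E, Perls' and Gomori Trichrome and read by an independent veterinary pathologist.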

The test system of data set [10] is Mus musculus. Nature of the data set: Toxicity in BALB/c nu/nu mouse xenografted with human DMS53 cells assessed as change in organ weight at 0.75 mg/kg, iv administered for 5 days a week measured after 21 days. In kind it is organism-based, DMS-53. Further details: dose 0.75 mg/kg, route intravenous. The following applies: in vivo, 504 h. Summed up: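 DMS-53 xenograft-bearing nude mice, treatment started at 100 mm3 tumour volume: iv tail-vein dosing in 30% propylene glycol/saline, 5 days/week for 21 days. Organs were weighed at sacrifice and compared with vehicle-control mice.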

Data set [11] relates to DMS-53. Nature of the data set: Antiproliferative activity at human DMS53 cells after 72 hrs by MTT assay. It is filed as functional, cell-based.
Data set [12] has as its system Mus musculus. Nature of the data set: Toxicity in BALB/c nu/nu mouse xenografted with human DMS53 cells assessed as change in RBC count at 0.75 mg/kg, iv administered for 5 days a week measured after 21 days. In kind it is organism-based, DMS-53. The following applies: in vivo, 504 h. Further details: dose 0.75 mg/kg, route intravenous.
Data set [13] deals with A549. Nature of the data set: Antiproliferative activity at human A549 cells after 72 hrs by MTT assay. It is filed as functional, cell-based.
The subject of data set [14] is Mus musculus. Nature of the data set: Toxicity in BALB/c nu/nu mouse xenografted with human DMS53 cells assessed as change in hematopoetic cells in splenic red pulp at 0.75 mg/kg, iv administered for 5 days a week measured after 21 days by hematoxylin and eosin staining method. In kind it is organism-based, DMS-53. Further details: dose 0.75 mg/kg, route intravenous. The following applies: in vivo, 504 h. An outline of the steps: as §2

Data set [15] concerns Mus musculus. Nature of the data set: Toxicity in BALB/c nu/nu mouse xenografted with human DMS53 cells assessed as cardiac fibrosis at 0.75 mg/kg, iv administered for 5 days a week measured after 21 days by […]. In kind it is organism-based, Heart, DMS-53. Further details: dose 0.75 mg/kg, route intravenous. The following applies: in vivo, 504 h. An outline of the steps:
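DMS-53 xenograft nude mice given agents iv by tail vein 5 days/week in 30% propylene glycol/saline for 21 days. At sacrifice, heart sections were stained with Gomori Trichrome to detect fibrosis. Spleen, kidney, liver, heart, lungs and brain were also stained with H&E and Perls' and examined by an independent veterinary pathologist.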

The subject of data set [16] is Mus musculus. Nature of the data set: Toxicity in BALB/c nu/nu mouse xenografted with human DMS53 cells assessed as change in reticulocyte count at 0.75 mg/kg, iv administered for 5 days a week measured after 21 days. It is filed as organism-based, DMS-53. The arrangement: dose 0.75 mg/kg, route intravenous. The following applies: in vivo, 504 h. Summed up: as §3

For data set [17], the system named is SK-N-MC. Nature of the data set: Induction of 59Fe mobilization in human SK-N-MC cells at 25 uM after 3 hrs by gamma-scintillation counter. It is filed as functional. Summed up: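 SK-N-MC cells prelabeled with 59Fe-transferrin (0.75 μM) for 3 h/37 °C, then washed four times on ice with ice-cold PBS. Cells reincubated with or without chelators (25 μM) for 3 h/37 °C. Released 59Fe given as % of cellular 59Fe. Mean ± SD of three experiments.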

Data set [18] deals with Mus musculus. Nature of the data set: Toxicity in human DMS53 cells xenografted BALB/c nu/nu mouse assessed as body weight change at 0.75 mg/kg, iv administered for 5 days a week measured after 21 days. In kind it is organism-based, DMS-53. Further details: dose 0.75 mg/kg, route intravenous. The following applies: in vivo, 504 h. Summed up:
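Body weights of DMS-53 xenograft-bearing nude mice were followed over 21 days of iv tail-vein dosing, 5 days/week, in 30% propylene glycol/saline, beginning at 100 mm3 tumour volume. Values are the average body weight per group.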

For data set [19], the system named is Mus musculus. Nature of the data set: Toxicity in BALB/c nu/nu mouse xenografted with human DMS53 cells assessed as vacuolation at 0.75 mg/kg, iv administered for 5 days a week measured after 21 days by hematoxylin and eosin staining method. The following applies: in vivo, 504 h. The arrangement: dose 0.75 mg/kg, route intravenous. It is filed as organism-based, DMS-53. Summed up:
as §1

The test system of data set [20] is SK-N-MC. The data set can be described thus: Antiproliferative activity at human SK-N-MC cells after 72 hrs by MTT assay. In kind it is functional, cell-based.
In data set [21] the test system is A549. Nature of the data set: Ratio of compound IC50 to DFO IC50 for human A549 cells. In kind it is functional. Summed up: (§4)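 A549 human non-small cell lung carcinoma cells were exposed to agents for 72 h. IC50 is the concentration that inhibits cell growth to 50% of the untreated control. Values are mean ± SD of three experiments. The ratio is the compound IC50 divided by the IC50 of the reference chelator (DFO or NIH) from the same assay.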

The test system of data set [22] is A549. Nature of the data set: Ratio of compound IC50 to NIH IC50 for human A549 cells. In kind it is functional. Summed up:
as §4

Calls of active or inactive are those of the source. The calls are words filed in the database; no cut-off is given here. Bounds are passed on as bounds.

`CN(C)C(=S)NN=C(c1ccccn1)c1ccccn1`: the half-inhibitory concentration (IC50) with MRC5 is greater than 10000 nM; in the data set on DMS-53 [11] (Homo sapiens, DMS-53, 72 h), 10 nM; with A549 [13] (Homo sapiens, A549, 72 h) it was 20 nM. Besides, the Activity result in the data set on Mus musculus [1] was “Non-toxic”; in the data set on Mus musculus [2], “Non-toxic”; with Mus musculus [3], “Non-toxic”; in the data set with SK-N-MC [4], 3.5%; in the data set with Mus musculus [5], “Non-toxic”; in the data set with Mus musculus [6], “Non-toxic”. In addition, the Activity result is listed as “Non-toxic” in the data set on Mus musculus [8]; “Non-toxic” with Mus musculus [9]; “Non-toxic” in the data set with Mus musculus [10]; “Non-toxic” with Mus musculus [12]; “Non-toxic” in the data set on Mus musculus [14]; “Toxic” in the data set with Mus musculus [15]. For the same molecule, the Activity entry in the data set with Mus musculus [16] was “Non-toxic”; with SK-N-MC [17], 45%; in the data set with Mus musculus [18], “Non-toxic”; in the data set on Mus musculus [19] it was “Toxic”. Besides, the outcome in the data set with DMS-53 [7] was Active.

In the data set with SK-N-MC [20], `CCN(C(=S)NN=C(c1ccccn1)c1ccccn1)c1ccccc1` came in with a half-inhibitory concentration (IC50) of 10 nM.

On to `Nc1ccn([C@@H]2O[C@H](CO)[C@@H](O)C2(F)F)c(=O)n1` [GEMCITABINE], for which the concentration for half-maximal inhibition (IC50) in the data set with DMS-53 [11] (Homo sapiens, DMS-53, 72 h) is 9 nM; in the data set with A549 [13] (Homo sapiens, A549, 72 h) it was 20 nM.

As for `CCN(C)C(=S)NN=C(c1ccccn1)c1ccccn1`, the “Ratio IC50” value in the data set on A549 [21] and with A549 [22] was 137 each time. In addition, the 50% inhibitory concentration (IC50) with DMS-53 [11] (dms-53) came to 8 nM; in the data set with A549 [13] (a549), 10 nM; with SK-N-MC [20] it was 4 nM.

These data come from ChEMBL document CHEMBL2203173 (J Med Chem, 2012).
